An excerpt weighted towards active compounds, which were near 0.89% of everything screened.
PG9 Ab binder: PG9 antibody binding by small molecule. TR-FRET gp120-PG9 antibody binding. inhibition, % at 6.7 µM. hit rate 0.43% among 360,000; in the data active = inhibition above about 8.5%
Arrestin-AP2 inh: human beta-arrestin and AP2 interaction inhibition. FITC-arrestin peptide / GST-AP2 beads, flow cytometry; AP2 beta2 appendage carries R879A mutation. hit rate 0.31% among 340,000. inhibition, % at 10 µM;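 active = inhibition above a set limit, near 3 SD of compounds lacking own fluorescence, cut at about 54% in these data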
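Material – AP2 appendage R879A on GSH beads · Buffer or medium – PBS with 0.05% Tween 20 and 0.1% BSA · Probe or stimulus – fluorescein-tagged arrestin peptide at 50 nM final · Incubation – compound with beads 12 min RT, then probe 1 h RT · Detection – high-throughput flow cytometry of beads, ex 488, em 535 nm · Evaluation – percent response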
ABCB6 inh 2: blocks the human ABCB6 transporter | Q9NP58 | K562-ABCB6 porphyrin accumulation, flow cytometry, 1 h; stronger effect = lower value | fluorescence ratio to DMSO, % at 10 µM | hit rate 0.19% among 360,000;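 active = fluorescence ratio to DMSO below 75%, the collection mean minus 3 SD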;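 note: signal is porphyrin accumulated inside mitochondria; lower ratio means ABCB6 inhibition with less porphyrin fluorescence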
Target sequence (Q9NP58 whole entry, looked up): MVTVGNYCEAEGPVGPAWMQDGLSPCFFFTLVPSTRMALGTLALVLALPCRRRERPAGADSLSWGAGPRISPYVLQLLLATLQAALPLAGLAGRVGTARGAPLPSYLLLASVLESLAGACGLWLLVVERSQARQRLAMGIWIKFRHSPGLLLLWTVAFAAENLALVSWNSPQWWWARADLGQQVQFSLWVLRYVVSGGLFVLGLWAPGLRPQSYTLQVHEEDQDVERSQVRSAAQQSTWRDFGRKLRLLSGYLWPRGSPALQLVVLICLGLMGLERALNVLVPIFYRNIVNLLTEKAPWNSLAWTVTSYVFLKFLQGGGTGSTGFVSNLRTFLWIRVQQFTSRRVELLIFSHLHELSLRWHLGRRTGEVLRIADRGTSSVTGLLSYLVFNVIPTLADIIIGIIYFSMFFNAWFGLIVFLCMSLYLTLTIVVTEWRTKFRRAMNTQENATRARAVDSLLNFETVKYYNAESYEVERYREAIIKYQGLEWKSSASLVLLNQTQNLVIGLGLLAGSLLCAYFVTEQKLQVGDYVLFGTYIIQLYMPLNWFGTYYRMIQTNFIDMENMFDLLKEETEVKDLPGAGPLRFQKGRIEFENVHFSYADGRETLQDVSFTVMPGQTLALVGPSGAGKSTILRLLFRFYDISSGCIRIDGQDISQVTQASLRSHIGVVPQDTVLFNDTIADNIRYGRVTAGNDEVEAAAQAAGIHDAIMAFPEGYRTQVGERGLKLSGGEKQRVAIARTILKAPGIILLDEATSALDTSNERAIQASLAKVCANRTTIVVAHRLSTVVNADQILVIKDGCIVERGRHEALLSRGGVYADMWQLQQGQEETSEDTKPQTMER
iPSC survival up: increases survival of single human iPS cells | survival enhancement, % at 20 µM | hiPSC single-cell survival, ATPlite luminescence; 100% = ROCK inhibitor wells, 0% = DMSO | hit rate 0.044% among 360,000; in the data active = survival enhancement above about 18%;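 note: cells exposed to compounds for 16 hours before the ATP read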
A number is an active result; – = inactive; · = not tested or not shown; ! = not confirmed by another sample.

SMILES	PG9 Ab binder	Arrestin-AP2 inh	ABCB6 inh 2	iPSC survival up
Cc1c(C(=O)OCC(=O)Nc2ccc(C(N)=O)cc2)cccc1[N+](=O)[O-]	–	–	–	22
Cc1c(Nc2ccc3nonc3c2[N+](=O)[O-])c(=O)n(-c2ccccc2)n1C	–	–	–	–
Cc1onc(-c2ccccc2)c1C(=O)NNC(=S)NC(=O)/C=C/c1ccccc1	–	–	74.0	–
O=C(Cc1ccccc1)Nc1ccc2[nH]ncc2c1	–	–	–	–
CCCn1c(SCc2ccccc2)nc2c1c(=O)[nH]c(=O)n2C	–	–	–	32
CCCOc1ccc(/C(O)=C2\C(=O)C(=O)N(CCCOC)C23C(=O)N(C)c2ccccc23)cc1 (stereo not given)	11.0	–	–	–
Cc1ccccc1NC(=O)CSc1nc(N)c(C#N)c(-c2cccs2)c1C#N	72.2	–	–	–
CCN1CCN(C(=O)c2ccc3c(Cl)c4c(nc3c2)CCCC4)CC1	–	–	–	–
Cc1cccc(C2=N/C(=C\c3cccnc3)C(=O)O2)c1	–	–	68	–
CCOC(=O)c1c(C)n(C)c2ccc(OCC(O)CN3C(=O)c4ccccc4S3(=O)=O)cc12 (stereo not given)	–	–	35	–
Cc1ccc(C(=O)OCc2cc(=O)n3ccsc3n2)s1	–	–	–	18.5
O=C(Nc1ccc(N2CCOCC2)cc1N1CCOCC1)c1ccc(F)cc1	–	–	–	–
Nc1ccc2ccc(NS(=O)(=O)N3CCCCC3)cc2c1	–	·	·	·
O=C(NCc1ccccc1OC(F)(F)F)C1CCC(=O)N(Cc2ccccn2)C1 (stereo not given)	–	–	–	–
COc1cc(NC(=S)NCCCN2CCOCC2)cc(OC)c1	–	–	62	–
COc1cc(C2C(C(=O)c3cc4ccccc4o3)=C(O)C(=O)N2c2cc(C)on2)cc(OC)c1OC (stereo not given)	–	–	–	–
CCN1C(=O)/C(=C/N2CCc3ccccc32)SC1=S	·	70	–	–
CCOC(=O)c1c(C)[nH]c(C(=O)CSc2ccccc2)c1C	–	–	–	–
Cc1ccc(Cl)cc1NC(=S)NCc1cccn1C	–	–	73	–
O=C(NC(CC1=CCCCC1)c1ccc2ccccc2c1)C(F)(F)F (stereo not given)	–	·	·	·
CCCCN1CC(COc2ccc(OC)cc2)OCCS1(=O)=O (stereo not given)	–	·	·	·
COc1ccc(NC(=O)/C(Cl)=C(/Cl)S(=O)(=O)Cc2ccc(C)cc2)cn1	·	–	–	22.9
NS(=O)(=O)c1ccc(CCn2c(=S)[nH]c3ccc(F)cc3c2=O)cc1	37	–	–	–
CN(C(=O)c1ccccc1NC(=O)C(F)(F)F)c1ccccc1	–	–	60	–
O=C(NCCc1ccccc1Cl)[C@@H]1CCCN1C(=O)[C@@H](NC(=O)N1CCOCC1)c1ccccc1	–	·	·	·
SMILES	PG9 Ab binder	Arrestin-AP2 inh	ABCB6 inh 2	iPSC survival up
COCCNC(=O)c1ccc(-c2cn[nH]c2)c2ccoc12	–	·	–	31
Cn1cc(CCOCc2ccccn2)c2ccccc21	–	·	·	·
Cc1nc(NCCCN2CCOCC2)c2oc3ccccc3c2n1	–	–	–	–
COc1ccc(CN(C)CCCn2cnc3c(OC)ncnc32)cc1OC	–	·	–	25
O=C(O)c1cc(C(=O)C2CC2)c[nH]1	–	–	–	23
COc1cccc(C(=O)Nc2ccc3c(c2)n(C)c(=O)n3C)c1	–	–	–	–
CC(NC(=O)C(NC(=O)OCc1ccccc1)C(C)O)C(=O)OCc1ccccc1 (stereo not given)	–	·	·	·
Cc1ccsc1C(=O)OCC(=O)Nc1sccc1C(N)=O	–	–	–	20
Cc1nc(SCC(=O)NCCc2ccccc2)c2c(=O)n(C)c(=O)n(C)c2n1	–	–	–	–
CCCN1CCCCC(NC(=O)c2ccc(Cl)cc2Cl)C1=O (stereo not given)	–	·	·	·
CCS(=O)(=O)c1ncc(Cl)c(C(=O)Nc2ccc(S(=O)(=O)N(C)c3ccccc3)cc2)n1	–	–	39.0	21.2
O=C(NCC1CC1)c1ccc(-c2cn[nH]c2)c2ccoc12	–	·	–	43
CCc1nnc(NC(=O)CSc2nc(C3CCCCC3)nc3ccccc23)s1	16	–	–	–
CC[n+]1c(/C=C/Nc2ccccc2)sc2ccccc21	–	–	–	–
N#Cc1ccccc1NC(=O)COC(=O)c1ccc2c(c1)OCCO2	–	–	–	–
CCCCCCn1c(SCCN2CCOCC2)nc2c1c(=O)[nH]c(=O)n2C	–	–	–	26
C[C@@H]1CN(c2ccc(N3CCN(C(=O)OC(C)(C)C)C[C@@H]3C)cc2C#N)CCN1Cc1ccccc1	–	·	·	·
COc1ccc(CNC(=O)N(C)C[C@@H]2OCc3ccccc3-c3c(n(C)c4ccccc34)C(=O)N([C@@H](C)CO)C[C@@H]2C)cc1	–	·	·	·
CCCCc1c(-c2ccccc2OC)ncn1Cc1ccccc1C	–	·	·	·
Cc1c(Nc2cc(Cl)c3nonc3c2[N+](=O)[O-])c(=O)n(-c2ccccc2)n1C	–	–	38	33
CCCC(=O)OC[C@H]1CN(C2CCCC2)S(=O)(=O)c2c(Oc3ccc(F)cc3)cccc2O1	–	·	·	·
CS(=O)(=O)Nc1cccc(NC(=O)C2Cc3c(-c4ccco4)ccnc3O2)c1 (stereo not given)	–	·	–	–
C#CCOCCOCCOCCNc1nc(N2CCOCC2)nc(N2CCN(C(=O)CCCCCCCCCCNC(=O)[C@@H](CCSC)n3cc(CCO)nn3)CC2)n1	–	–	–	–
O=[N+]([O-])c1ccc(CN2[C@H](COCc3ccccc3)C=CS2(=O)=O)cc1	–	·	·	·
CC(C)CC1Nc2ncnc(N3CCN(c4ccccc4)CC3)c2N(Cc2ccccc2)C1=O (stereo not given)	–	–	–	23!
SMILES	PG9 Ab binder	Arrestin-AP2 inh	ABCB6 inh 2	iPSC survival up
COC(=O)C1=C(C)N(Cc2ccccc2C(F)(F)F)C(=NCc2ccc(OC)cc2)NC1c1ccccc1C(F)(F)F (stereo not given)	–	·	·	·
C=CCn1c(SCC(=O)Nc2ccccc2C)nc2sc(C)c(C)c2c1=O	–	–	73.0	–
CN1CCCCC(NC(=O)c2cccc(F)c2)C1=O (stereo not given)	–	·	·	·
Cc1ccc([C@@H]2C[C@H]3[C@@H](CN2S(=O)(=O)c2ccc(Cl)cc2)C(=O)C[C@@H](c2ccc(C)cc2)N3S(=O)(=O)c2ccc(Cl)cc2)cc1	–	·	–	27.5
Cc1ccc(NC(=S)Nc2ccc(-c3nnc4n3CCCCC4)cc2)cc1C	–	·	·	·
COc1ccc(/C=C2\CCOC2=O)cc1	–	–	–	–

Screening data deposited in PubChem BioAssay by several laboratories.
